Source: ChEMBL document CHEMBL1157552, “Antimalarial and antitubercular nostocarboline and eudistomin derivatives: synthesis, in vitro and in vivo biological evaluation” (Bioorg Med Chem, 2010)
Counter-ions that a name gives are not always drawn.

Columns and labels:
[1] = system: Trypanosoma brucei rhodesiense; experiment: Antiparasitic activity against Trypanosoma brucei rhodesiense STIB 900; assay type: functional, organism-based
Summary of the method: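 Tested against bloodstream forms of STIB 900.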

[2] = system: Trypanosoma cruzi; experiment: Antiparasitic activity against Trypanosoma cruzi Tulahuen C2C4; assay type: functional, organism-based
Summary of the method: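 Tested against Tulahuen C2C4 amastigotes grown in L6 rat skeletal myoblasts.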

[3] = system: Leishmania donovani; experiment: Antiparasitic activity against Leishmania donovani MHOM-ET-67/L82 axenic amastigotes; assay type: functional, organism-based
[4] = system: Plasmodium falciparum; experiment: Antiparasitic activity against Plasmodium falciparum K1; assay type: functional, organism-based
Summary of the method: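 Tested against erythrocytic stages of the K1 strain.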

[5] = system: L6; experiment: Cytotoxicity against rat L6 cells; assay type: cell-based
[6] = Selectivity ratio of IC50 for rat L6 cells to IC50 for Plasmodium falciparum K1; assay type: ADME, cell-based; conditions: L6 cells (cytotoxicity) versus Plasmodium falciparum K1, read-out: Ratio IC50
[7] = system: Mycobacterium tuberculosis; experiment: Antitubercular activity against Mycobacterium tuberculosis H37Rv; assay type: functional
[8] = system: Mycolicibacterium smegmatis; experiment: Antitubercular activity against Mycobacterium smegmatis mc2 155; assay type: functional; conditions: str. MC2 155
[9] = system: Corynebacterium glutamicum; experiment: Antitubercular activity against Corynebacterium glutamicum ATCC 13032; assay type: functional
Summary of the method: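 Grown in 7H9 medium; susceptibility determined by resazurin reduction. MIC99 is the lowest drug concentration preventing growth of 99% of cells.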

[10] = system: Plasmodium berghei; experiment: Antiparasitic activity against Plasmodium berghei infected in mice (Mus musculus) assessed as reduction of parasitaemia at 50 mg/kg, intraperitoneally administered 4, 24, 48, 72 hrs post infection measured 24 hrs of last treatment on day 4 relative to control; assay type: functional; design: scale not given: the % may be the effect or the level left; conditions: route intraperitoneal
Summary of the method: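 Compounds formulated in DMSO/water and given i.p. at 50 mg/kg, 4 doses, to P. berghei-infected mice. Parasitaemia measured by FACS on day 4 post infection, 24 h after the last dose. Activity is the difference in mean % parasitaemia between control (n = 5 mice) and treated groups, as % of control. Mean survival time was also recorded.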

[11] = system: Plasmodium berghei; experiment: Antiparasitic activity against Plasmodium berghei infected in mice (Mus musculus) assessed as survival days at 50 mg/kg, intraperitoneally administered 4, 24, 48, 72 hrs post infection; assay type: functional; conditions: route intraperitoneal
Summary of the method: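 Infected mice received the compounds formulated in DMSO/water, given i.p. as 4 × 50 mg/kg. Parasitaemia was measured by FACS on day 4 post infection, 24 h after the last treatment. Activity was taken as the reduction in mean % parasitaemia versus the untreated control group (n = 5 mice). Mean survival time in days was recorded.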

Structure (SMILES) | IC50 [1] [µM] | IC50 [2] [µM] | IC50 [3] [µM] | IC50 [4] [µM] | IC50 [5] [µM] | selectivity ratio [6] | MIC99 [7] [µM] | MIC99 [8] [µM] | MIC99 [9] [µM] | Activity [10] [%] | Survival [11] [days]
C=CC[n+]1ccc2c(c1)[nH]c1ccc(Cl)cc12 | 33.5 | 57.8 | 196 | 0.831 | 126 | 152 |  |  |  |  | 
Clc1ccc2[nH]c3c[n+](Cc4cccc(C[n+]5ccc6c(c5)[nH]c5ccc(Cl)cc56)c4)ccc3c2c1 |  |  |  |  |  |  | 20 | 50 | 20 |  | 
CC[n+]1ccc2c(c1)[nH]c1ccc(Br)cc12.[I-] | 26.4 | 90.5 | > 223 | 0.032 | 78.8 | 2440 |  |  |  | 13.25 | 
Clc1ccc2[nH]c3c[n+](CCCCCCCC[n+]4ccc5c(c4)[nH]c4ccc(Cl)cc45)ccc3c2c1 |  |  |  |  |  |  | 7 | 147 | 7 |  | 
CC[n+]1ccc2c(c1)[nH]c1c(Br)cccc12 | 25 | 170 | > 223 | 6.62 | 153 | 23 |  |  |  |  | 
C[n+]1ccc2c(c1)[nH]c1ccc(Cl)cc12.[I-] [NOSTOCARBOLINE] |  |  |  |  |  |  | > 29 | 290 | > 29 | 49.6 | 7.3
C[n+]1ccc2c(c1)[nH]c1ccc(Br)cc12.[I-] | 47.2 | 132 | > 230 | 0.018 | 86.1 | 4780 |  |  |  | 0 | 
Brc1ccc2[nH]c3c[n+](Cc4ccc5ccccc5c4)ccc3c2c1 | 4.1 | 7.5 | 17.7 | 0.481 | 5.1 | 11 |  |  |  |  | 
Clc1ccc2[nH]c3c[n+](C/C=C\C[n+]4ccc5c(c4)[nH]c4ccc(Cl)cc45)ccc3c2c1.[Cl-].[Cl-] |  |  |  |  |  |  | 9 | > 188 | 5 | 11.53 | 
C[n+]1ccc2c(c1)[nH]c1ccccc12 [NORMELINONINE F] |  |  |  |  |  | > 853 |  |  |  |  | 
Clc1ccc2[nH]c3c[n+](Cc4ccc(-c5ccc(C[n+]6ccc7c(c6)[nH]c6ccc(Cl)cc67)cc5)cc4)ccc3c2c1.[Cl-].[Cl-] |  |  |  |  |  |  | > 15 | 152 | > 15 | 0 | 
Fc1ccc(C[n+]2ccc3c(c2)[nH]c2c(Br)cccc23)cc1 | 3.8 | 28.7 | 53.4 | 3.28 | 17.5 | 5 |  |  |  |  | 
CCCC[n+]1ccc2c(c1)[nH]c1ccc(Br)cc12 | 11.7 | 35.3 | 35.1 | 1.15 | 68.7 | 60 |  |  |  |  | 
C=CC[n+]1ccc2c(c1)[nH]c1ccc(Br)cc12.[Br-] | 17.4 | 86.6 | 20.1 | 0.492 | 131 | 266 |  |  |  | 3.57 | 
Clc1ccc2[nH]c3c[n+](CCCCCCCCCCCC[n+]4ccc5c(c4)[nH]c4ccc(Cl)cc45)ccc3c2c1 |  |  |  |  |  |  | 7 | 17 | 14 |  | 
Clc1ccc2[nH]c3c[n+](Cc4ccc(C[n+]5ccc6c(c5)[nH]c5ccc(Cl)cc56)cc4)ccc3c2c1 |  |  |  |  |  |  | > 17 | > 170 | > 17 |  | 
O=[N+]([O-])c1ccc(C[n+]2ccc3c(c2)[nH]c2ccc(Cl)cc23)cc1 | 21.3 | 32.8 | 146 | 2.21 | 42.2 | 19 |  |  |  |  | 
CC[n+]1ccc2c(c1)[nH]c1ccc(Cl)cc12.[I-] | 36.8 | 100 | 251 | 0.452 | 113 | 250 |  |  |  | 15.36 | 
Clc1ccc2[nH]c3c[n+](CCCc4ccccc4)ccc3c2c1 | 6.2 | 20.9 | 18.6 | 1.61 | 71.3 | 44 |  |  |  |  | 

Structure (SMILES) | IC50 [1] [µM] | IC50 [2] [µM] | IC50 [3] [µM] | IC50 [4] [µM] | IC50 [5] [µM] | selectivity ratio [6] | MIC99 [7] [µM] | MIC99 [8] [µM] | MIC99 [9] [µM] | Activity [10] [%] | Survival [11] [days]
Clc1ccc2[nH]c3c[n+](CCCCCCCCCC[n+]4ccc5c(c4)[nH]c4ccc(Cl)cc45)ccc3c2c1 |  |  |  |  |  |  | 4 | > 142 | 14 |  | 
COC(=O)CCC[n+]1ccc2c(c1)[nH]c1ccc(Br)cc12 | 111 | 64.6 | > 203 | 2.33 | 162 | 70 |  |  |  |  | 
Fc1ccc(C[n+]2ccc3c(c2)[nH]c2ccc(Cl)cc23)cc1 | 18.1 | 87.7 | 110 | 4.67 | 111 | 24 |  |  |  |  | 
Brc1ccc2[nH]c3c[n+](CCCc4ccccc4)ccc3c2c1 | 4.5 | 12.6 | 20.4 | 0.459 | 27.5 | 60 |  |  |  |  | 
Brc1ccc2[nH]c3c[n+](Cc4ccccc4)ccc3c2c1 | 5.2 | 16.3 | 21.2 | 2.37 | 61.6 | 26 |  |  |  |  | 
O=C1c2ccccc2-[n+]2ccc3c([nH]c4ccccc43)c21 [FASCAPLYSIN CHLORIDE] |  |  |  | 0.184 |  | 50 |  |  |  |  | 
COC(=O)CCC[n+]1ccc2c(c1)[nH]c1ccc(Cl)cc12 | 106 | 115 | 117 | 3.14 | 207 | 66 |  |  |  |  | 
O=[N+]([O-])c1ccc(C[n+]2ccc3c(c2)[nH]c2ccc(Br)cc23)cc1 | 10.8 | 14.1 | 38.2 | 1.33 | 18.1 | 14 |  |  |  |  | 
CCCC[n+]1ccc2c(c1)[nH]c1ccc(Cl)cc12 | 11.6 | 104 | 112 | 1.62 | 74 | 46 |  |  |  |  | 
Clc1ccc2[nH]c3c[n+](CCOCC[n+]4ccc5c(c4)[nH]c4ccc(Cl)cc45)ccc3c2c1.[Cl-].[Cl-] |  |  |  |  |  |  | 18 | 46 | 9 | 2.6 | 
Clc1ccc2[nH]c3c[n+](CCCCCC[n+]4ccc5c(c4)[nH]c4ccc(Cl)cc45)ccc3c2c1.[Br-].[Br-] |  |  |  |  |  |  | 8 | 20 | 8 | 0 | 
Brc1cccc2c1[nH]c1c[n+](Cc3ccccc3)ccc12 | 7 | 42.9 | 66.5 | 2.58 | 28.7 | 11 |  |  |  |  | 
Clc1ccc2[nH]c3c[n+](Cc4ccccc4)ccc3c2c1 | 6.2 | 24.6 | 113 | 3 | 27 | 9 |  |  |  |  | 
C=CC[n+]1ccc2c(c1)[nH]c1c(Br)cccc12 | 26.2 | 154 | 123 | 6.74 | 112 | 17 |  |  |  |  | 
C[n+]1c2ccccc2cc2[n-]c3ccccc3c21 [CRYPTOLEPINE HYDROCHLORIDE] |  |  |  |  |  | 9 |  |  |  |  | 
C[n+]1cc2[nH]c3ccccc3c2c2ccccc21 [ISONEOCRYPTOLEPINE] |  |  |  |  |  | 18 |  |  |  |  | 
Fc1cccc(C[n+]2ccc3c(c2)[nH]c2ccc(Br)cc23)c1 | 5.6 | 25.9 | 11 | 2.15 | 41.5 | 19 |  |  |  |  | 
Fc1ccc(C[n+]2ccc3c(c2)[nH]c2ccc(Br)cc23)cc1 | 4.7 | 13.3 | 16.4 | 1.76 | 22.6 | 13 |  |  |  |  | 
Brc1cccc2c1[nH]c1c[n+](Cc3ccc4ccccc4c3)ccc12 | 4.4 | 7.9 | 46.4 | 0.502 | 3.7 | 7 |  |  |  |  | 
